Assay outcomes as filed in PubChem.
Sampled rows, rich in hits. Any-hit rate of the full collection: about 3.7%.
b-catenin transl: modulators of beta-catenin nuclear translocation; 190,000 tested, 0.3% active; nuclear translocation activity, % at 5 µM; HeLa beta-catenin nuclear translocation, immunofluorescence imaging;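 active means nuclear translocation activity above 50% at 5 µM, with a well cell count of 50 or more; inconclusive means wells under 50 cells across six images, flagged as toxic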;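 further: per-cell ratio of nuclear to cytoplasmic median beta-catenin stain intensity; plate controls were DMSO negative control for no effect and GSK-3 inhibitor IX positive control for full effect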
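Assay system: human HeLa cells, native beta-catenin; doses: 5 µM primary, 0.02–20 µM confirmation; incubation: compound treatment 24 h, 37°C, 5% CO2; technique: fluorescence imaging of beta-catenin antibody stain plus DAPI; measure: % activation, nuclear-to-cytoplasmic median beta-catenin signal ratio per cell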
MT stabilizer: stabilizes microtubules in HeLa cells; HeLa tubulin immunostaining HCS, 24 h; share of cells brighter than vehicle mean+2SD; % tubulin-high responders, % at 10 µM; 200,000 tested, 0.83% active; AID 2205;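 active means plate Z-score above 3 for both tubulin-high and condensed-nucleus cell shares, with cell loss under 80%, at 10 µM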;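 further: anti alpha tubulin signal scored within the nucleus-defined area of each cell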
KCC2 mod: modulators of human KCC2 chloride dependent transport; Q9H2X9; KCC2 cells, thallium flux FluoZin-2 fluorescence; B-score of Tl+ flux slope (higher = more flux/activation; lower = inhibition) at 10 µM; 190,000 tested, 2.2% active; AID 1456;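 active means thallium flux slope and its plate-corrected score both differing from the plate sample mean at a set confidence after two filtering rounds, in either direction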;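 further: slope of fluorescence scaled to starting intensity during 10 to 20 s after thallium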
ROMK primary: modulators of human ROMK potassium channel | B-score at 10 µM | AID 1918 | P48048 | 130,000 tested, 2% active | Tet-inducible ROMK, thallium flux fluorescence; actives lie on both sides;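 active means signal ratio slope over the read window, or its plate-corrected B-score, at least 3 SD from the plate mean, either direction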;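 further: B-score of the F/F0 ratio slope over 7 to 12 s after thallium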
Target sequence (P48048 whole entry, looked up): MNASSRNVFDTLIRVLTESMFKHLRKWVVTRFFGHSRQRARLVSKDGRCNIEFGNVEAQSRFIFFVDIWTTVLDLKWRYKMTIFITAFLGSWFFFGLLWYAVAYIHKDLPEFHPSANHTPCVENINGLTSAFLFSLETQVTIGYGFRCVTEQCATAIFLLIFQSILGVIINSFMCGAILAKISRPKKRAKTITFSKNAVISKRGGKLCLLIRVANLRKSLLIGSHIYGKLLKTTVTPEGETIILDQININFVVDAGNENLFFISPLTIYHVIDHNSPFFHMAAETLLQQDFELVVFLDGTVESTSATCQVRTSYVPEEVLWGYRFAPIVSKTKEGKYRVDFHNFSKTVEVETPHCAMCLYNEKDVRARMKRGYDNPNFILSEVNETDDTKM
Redox H2O2 prof: compounds producing H2O2 with reducing agent – biochemical, NIH compound library profiling, artefact control for MLSCN library redox annotation, primary screen. DTT-dependent redox cycling H2O2, phenol red/HRP absorbance; 100% = 100 µM peroxide control, 0% = buffer. activation, % at 10 µM. 200,000 tested, 0.03% active. AID 878;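 active means activation of at least 50% relative to the plate's high and low controls in the primary single-dose screen; inactive means activation below 50%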;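 further: compound incubated with DTT at 0.8 mM final as the reducing agent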
KCC2 sec1: confirmation of human KCC2 transport modulators. shares compounds with KCC2 mod. HEK293-KCC2, thallium flux, FluoZin2 fluorescence; stronger effect = higher value. normalised thallium flux (F/F0 slope) at 10 µM. 3,700 tested, 15% active. AID 1713;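 active means thallium flux slope above the same plate's solvent-only control mean plus 3 SD; inconclusive means the two replicate wells disagree; inactive means no significant difference from solvent-only control wells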
KCC2 bumet counter: thallium flux persisting under bumetanide in KCC2 cells, counter-screen secondary assay; shares compounds with KCC2 mod; 3,700 tested, 49% active; HEK293-KCC2 + bumetanide/ouabain, thallium flux FluoZin2; stronger effect = higher value; normalized thallium flux at 10 µM; AID 1714;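 active means thallium entry rate above the same plate's blocked-transporter control wells by more than 3 SD; inconclusive means the two repeat wells disagree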;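 further: raw slope of fluorescence over initial fluorescence between 10 and 20 s after thallium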
KCC2 sec2: KCC2 (human) modulation, second secondary assay. shares compounds with KCC2 mod. HEK293-KCC2, thallium flux FluoZin2 fluorescence; actives lie on both sides; F/F0 rise rate, 10–20 s post-thallium. normalized thallium flux at 10 µM. 3,700 tested, 23% active;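 active means thallium flux slope more than 3 SD above or below the plate's solvent-only control mean, mostly below; inconclusive means the two repeat wells disagreed; inactive means no significant shift from solvent-only controls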;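 further: raw slope with 0.1% DMSO as baseline and bumetanide as block control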
HEK293 Tl flux: counter-screen for KCC2 modulators: effect in parental HEK293 cells. shares compounds with KCC2 mod. thallium flux FluoZin2, ouabain; baseline-ratio fluorescence slope, 10–20 s after thallium. thallium flux rate (normalised fluorescence) at 10 µM. 3,700 tested, 46% active. AID 1716;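 active means thallium flux rate significantly above the same plate's solvent-only control wells, beyond their mean plus 3 SD; inconclusive means the two replicate wells gave conflicting results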
KCC2 ouabain: confirmation of human KCC2 modulators with ouabain; shares compounds with KCC2 mod; HEK293-KCC2, thallium flux FluoZin2 fluorescence; bidirectional: low = inhibitor, high = activator; raw Tl+ flux slope (below DMSO = inhibition, above = activation) at 10 µM; 3,700 tested, 48% active;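 active means thallium flux slope beyond 3 SD from same-plate DMSO control mean in most replicates, usually higher, sometimes lower; inconclusive means repeat tests gave conflicting results; inactive means no significant difference from controls in most replicates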;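 further: slope of initial-normalized fluorescence between seconds 10 and 20 after thallium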
HEK counter2: parental HEK flux effect, counter-screen 2; shares compounds with KCC2 mod; HEK293 parental, thallium flux FluoZin-2 fluorescence slope; thallium flux slope at 10 µM; 3,700 tested, 33% active; AID 1718;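 active means thallium flux slope above the same plate's solvent-control mean plus 3 SD in both duplicate wells; inconclusive means duplicate wells that disagreed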;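 further: run without ouabain in cells lacking the KCC2 cotransporter; slope of fluorescence scaled to its starting value between 10 and 20 s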
Numbers without * were called inactive; ? = inconclusive; / = no result shown.

SMILES	b-catenin transl	MT stabilizer	KCC2 mod	ROMK primary	Redox H2O2 prof	KCC2 sec1	KCC2 bumet counter	KCC2 sec2	HEK293 Tl flux	KCC2 ouabain	HEK counter2
CCN(CC)c1ccc(/C=N/NC(=S)NC)c(O)c1	1.9	3.3	5.1*	0.808	-0.2	0.00907	0.0125*	0.0308	?	0.0222	0.0103
CCCc1nc2c(o1)CC(CC(C)SCC)CC2=O (configuration not stated)	-10.1	2.4	4.89*	0.662	0.1	0.00621	0.00455	?	0.00699	0.0175	0.00924
O=C(Nc1nc2c(Br)cc(Br)cc2c(=O)s1)c1ccco1	-0.6	/	17*	1.51	/	0.0268*	0.03*	0.0324	0.0397*	0.032*	0.0132*
CC1CCN(CCCn2c(=S)[nH]c3c(sc4ccccc43)c2=O)CC1	0.8	3.8	19.5*	0.826	-0.1	0.00636	0.0148*	0.0356	0.0164*	0.0264*	0.0179*
O=C(CN1C(=O)CSc2ccc(S(=O)(=O)N3CCOCC3)cc21)NCc1cccnc1	-2.3	2.2	0.0134	0.0949	-0.1	/	/	/	/	/	/
COc1cc(/C=C2\SC(=S)N(C(Cc3ccccc3)C(=O)O)C2=O)ccc1O (configuration not stated)	-0.1	/	-0.653	/	/	/	/	/	/	/	/
Cc1[nH]c(N=Nc2ccccc2)nc1N=Nc1ccccc1	1.1	/	76.5*	0.867	/	0.0401*	0.144*	0.0593*	0.0963*	0.0982*	0.027*
CCC(C)(C)NCC(=O)Nc1ccc(OC(F)(F)F)cc1	-5.4	1.7	0.946	-1.07	-1.5	/	/	/	/	/	/
O=C(NCc1ccc2c(c1)OCO2)c1ccc(COc2cccc(Cl)c2)o1	/	2.5	-6.92*	/	0.0	0.00789	0.00484	0.0351	0.004	?	0.0124
COc1ccc(C2C(C(=O)O)c3ccccc3C(=O)N2C)cc1Br (configuration not stated)	-0.1	2.9	0.39	/	-2.1	/	/	/	/	/	/
O=C(NNC(=O)c1ccccc1Cl)c1ccco1	-0.7	/	1.34	/	/	/	/	/	/	/	/
COc1ccccc1C(=O)OCc1ccc2sc(C)nc2c1	2.7	3.2	-0.394	-0.39	-0.5	/	/	/	/	/	/
Clc1ccc(-n2cc(COCc3ccccc3)nn2)cc1	0.9	2.6	-0.857	-0.191	1.0	/	/	/	/	/	/
Cc1ccc(NC(=O)COC(=O)[C@H](C)NC(=O)c2ccccc2)cc1S(=O)(=O)N1CCOCC1	-1.3	/	-0.589	/	/	/	/	/	/	/	/
Oc1ccc(N=Nc2ccc3c(c2)OCCO3)c2ncccc12	-4.4	/	/	/	/	/	/	/	/	/	/
CCC1=NN2C(=N)/C(=C\c3cccn3-c3ccc(Cl)cc3)C(=O)N=C2S1	0.4	3.8	18.5*	2.35	-0.7	?	0.0433*	0.0301	0.0141*	0.0271	0.0115*
O=C(C[n+]1ccccc1)Nc1ccccc1Br	-2.8	2.3	0.869	1.97	0.4	/	/	/	/	/	/
Cc1cc(C)c(NC(=O)NC(=O)c2cccc(F)c2)c(C)n1	3.1	3.0	-4.13*	0.149	0.2	0.0112	0.00598	0.0319	0.00796	0.019	?
COCCNCC(=O)C12CC3CC(CC(C3)C1)C2	-3.3	3.4	1.45	/	-0.2	/	/	/	/	/	/
Cc1ccccc1NC1=NC(=S)N(c2ccccc2)C12CCCCC2	/	2.9	56.6*	0.974	-0.1	0.025*	0.162*	0.043*	0.0779*	0.11*	0.0223*
